In PubChem BioAssay:
Unmarked numbers belong to inactive results. This is one part of the list. Calls of active or inactive are those of the source.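 Rule for the calls, unless noted: active = inhibition above the hit cutoff set in the earlier primary screen (cut at about 27% in these data); inactive = the rest.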

Legend:
[1] = target: Protein phosphatase methylesterase 1 (Homo sapiens) (UniProt Q9Y570); test: human PME-1 methylesterase inhibition confirmation – biochemical, fluorescence polarization, FP-Rh probe, triplicate (AID 2171); details: recombinant PME-1, FP-Rh probe fluorescence polarization; at 5.9 µM; stronger effect = higher value;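 note: 0% = enzyme with DMSO and 100% = wells lacking PME-1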
[2] = target: Bcl-2-like protein 1 (Homo sapiens) (UniProt Q07817); test: Bcl-xL BH3-peptide displacement, hit confirmation – biochemical, fluorescence polarization, counter-screen for MCL1 inhibitor project (AID 2166;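 active = inhibition above a cutoff equal to the mean inhibition of all tested compounds plus 3 SD, cut at about 30% in these data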); details: GST-Bcl-xL / FITC-Bim BH3 peptide FP binding; at 10.9 µM; stronger effect = higher value
[3] = target: Induced myeloid leukemia cell differentiation protein Mcl-1 (Homo sapiens) (UniProt Q07820); test: MCL1-BIM peptide interaction disruptors – biochemical, fluorescence polarization, triplicate, confirmation (AID 2168;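 active = inhibition above the average of all tested compounds plus 3 SD, cut at about 40% in these data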;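 note: 0% = DMSO wells and 100% = unlabeled Bim-BH3 control peptide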); details: GST-MCL1 / FITC-Bim-BH3 fluorescence polarization; at 10.9 µM; stronger effect = higher value
[4] = target: Protein-arginine deiminase type-4 (Homo sapiens) (UniProt Q9UM07); test: protein arginine deiminase 4 blockade, retest – biochemical, fluorescence polarization, confirmation (AID 488796;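 active = mean inhibition across replicates above the hit cutoff set by the earlier primary screen, cut at about 15% in these data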;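 note: inhibitors block active-site labeling by the probe so polarization falls; 0% = PAD4 with probe and DMSO and 100% = probe without PAD4 enzyme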); details: recombinant PAD4, RCA probe fluorescence polarization; at 6.36 µM; stronger effect = higher value
[5] = target: Oxysterols receptor LXR-beta (Homo sapiens) (UniProt P55055); test: nonspecific reporter activation via LXR – cell-based, luminescence, HEK293, H. contortus campaign, counter-screen for hcDAF-12 agonist project, confirmation (AID 743027;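 active = mean percent activation of the reporter above a cutoff set as the average over tested compounds plus their standard deviation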); details: HEK293 Gal4-LXR tk-luc reporter, 24 h, at 6.8 µM, stronger effect = higher value, normalized: DMSO 0%, positive control 100%
Summary of the method: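 Material: HEK293 Gal4-LXR luciferase reporter cells. Dosing: one nominal 6.8 µM dose, 0.68% DMSO. Schedule: one-day compound treatment at 37 °C. Technique: luciferase luminescence read with One-Glo reagent. Measure: % activation. Benchmarks: DMSO low control, positive-control high control. Replicates: triplicate wells per compound.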

[6] = tested on: Nuclear hormone receptor DAF-12 (Haemonchus contortus); test: hcDAF-12 luciferase reporter activation, retest – cell-based, luminescence, HEK293, lit1-tk-luc, triplicate, confirmation (AID 743032;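 active = mean activation across triplicate tests above the threshold derived from the earlier primary screen, cut at about 5.5% in these data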;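 note: 0% = DMSO only wells and 100% = 3 µM Δ7-dafachronic acid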); details: HEK293 hcDAF-12 lit1-tk-luc reporter, at 6.8 µM, stronger effect = higher value, % of Δ7-dafachronic acid response

Protein phosphatase methylesterase 1 (Homo sapiens), sequence (Q9Y570 whole entry, looked up): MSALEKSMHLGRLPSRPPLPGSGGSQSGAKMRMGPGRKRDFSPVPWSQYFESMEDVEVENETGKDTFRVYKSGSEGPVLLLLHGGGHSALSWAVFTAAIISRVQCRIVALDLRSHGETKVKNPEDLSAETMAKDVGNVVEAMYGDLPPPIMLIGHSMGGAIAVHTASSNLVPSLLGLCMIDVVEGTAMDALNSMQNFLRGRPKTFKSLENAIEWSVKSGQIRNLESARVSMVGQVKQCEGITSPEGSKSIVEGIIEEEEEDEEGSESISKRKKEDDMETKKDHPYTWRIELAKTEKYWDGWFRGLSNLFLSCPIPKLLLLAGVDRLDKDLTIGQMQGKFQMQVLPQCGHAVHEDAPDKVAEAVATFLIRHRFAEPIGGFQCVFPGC
Bcl-2-like protein 1 (Homo sapiens), sequence (Q07817 whole entry, looked up): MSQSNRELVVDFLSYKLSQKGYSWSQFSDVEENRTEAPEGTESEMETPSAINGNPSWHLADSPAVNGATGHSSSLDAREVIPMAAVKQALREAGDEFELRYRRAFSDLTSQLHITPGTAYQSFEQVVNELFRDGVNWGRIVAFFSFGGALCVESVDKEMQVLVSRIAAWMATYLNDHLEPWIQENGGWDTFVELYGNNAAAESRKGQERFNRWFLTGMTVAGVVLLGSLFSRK
Protein-arginine deiminase type-4 (Homo sapiens), sequence (Q9UM07 whole entry, looked up): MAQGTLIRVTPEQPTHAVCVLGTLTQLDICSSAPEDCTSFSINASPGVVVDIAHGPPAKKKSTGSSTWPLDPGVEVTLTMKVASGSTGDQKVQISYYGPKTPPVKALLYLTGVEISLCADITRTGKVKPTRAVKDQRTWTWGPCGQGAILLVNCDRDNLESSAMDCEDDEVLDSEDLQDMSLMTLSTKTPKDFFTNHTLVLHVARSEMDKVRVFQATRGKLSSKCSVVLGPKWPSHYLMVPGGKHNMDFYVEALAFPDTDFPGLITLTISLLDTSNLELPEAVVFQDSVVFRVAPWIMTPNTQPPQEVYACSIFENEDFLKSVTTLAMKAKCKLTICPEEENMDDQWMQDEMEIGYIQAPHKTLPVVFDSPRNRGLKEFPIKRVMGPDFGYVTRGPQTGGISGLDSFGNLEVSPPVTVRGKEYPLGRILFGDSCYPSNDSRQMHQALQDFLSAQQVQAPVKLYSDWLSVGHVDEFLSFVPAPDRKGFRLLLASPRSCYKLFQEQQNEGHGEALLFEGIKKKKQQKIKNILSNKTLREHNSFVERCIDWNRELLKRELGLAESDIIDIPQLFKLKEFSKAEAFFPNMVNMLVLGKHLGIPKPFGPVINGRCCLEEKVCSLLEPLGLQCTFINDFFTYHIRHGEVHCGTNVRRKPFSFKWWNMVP
Induced myeloid leukemia cell differentiation protein Mcl-1 (Homo sapiens), sequence (Q07820 whole entry, looked up): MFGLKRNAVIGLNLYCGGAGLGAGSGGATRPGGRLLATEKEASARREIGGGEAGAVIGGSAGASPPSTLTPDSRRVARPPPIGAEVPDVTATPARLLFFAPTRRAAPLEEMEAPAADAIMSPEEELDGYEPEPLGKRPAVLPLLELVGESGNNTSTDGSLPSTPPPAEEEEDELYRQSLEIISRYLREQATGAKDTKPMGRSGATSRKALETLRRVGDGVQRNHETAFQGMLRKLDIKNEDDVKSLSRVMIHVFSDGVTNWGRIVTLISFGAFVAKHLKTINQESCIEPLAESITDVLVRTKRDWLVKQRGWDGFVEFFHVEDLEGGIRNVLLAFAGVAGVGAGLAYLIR
Oxysterols receptor LXR-beta (Homo sapiens), sequence (P55055 whole entry, looked up, the tested form may be a part): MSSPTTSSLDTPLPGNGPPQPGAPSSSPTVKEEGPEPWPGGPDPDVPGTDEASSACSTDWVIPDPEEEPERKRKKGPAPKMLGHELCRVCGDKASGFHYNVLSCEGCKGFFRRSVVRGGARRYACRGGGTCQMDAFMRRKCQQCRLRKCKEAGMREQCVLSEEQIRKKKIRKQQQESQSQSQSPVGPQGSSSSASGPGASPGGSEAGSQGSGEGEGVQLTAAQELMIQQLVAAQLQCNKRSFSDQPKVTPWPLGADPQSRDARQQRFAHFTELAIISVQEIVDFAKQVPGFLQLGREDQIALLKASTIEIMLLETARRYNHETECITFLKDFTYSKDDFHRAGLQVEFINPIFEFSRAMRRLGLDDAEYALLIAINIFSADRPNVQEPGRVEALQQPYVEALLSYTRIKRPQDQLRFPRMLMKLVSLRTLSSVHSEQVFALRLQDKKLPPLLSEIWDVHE

Compound: CC(C)(C)c1cc(C(=O)N/N=C/c2ccc(-c3ccccc3[N+](=O)[O-])o2)n[nH]1
- inhibition [1]: 1.81%

Compound: COc1ncnc2c1N=C1CC(C)(C)CC(N)=C1S2
- inhibition [2]: 144% (active)
- inhibition [3]: 181% (active)
- inhibition [4]: 24.1% (active)

Compound: CC1=CN2C(=N)/C(=C/c3ccc([N+](=O)[O-])o3)C(=O)N=C2S1
- inhibition [1]: -6.58%

Compound: Brc1ccc(-c2ccc(C3Nc4cccc5cccc(c45)N3)o2)cc1
- inhibition [1]: 24.1%

Compound: COC(=O)c1ccc(Cn2nnc3c(=O)[nH]c(C4CCN(S(=O)(=O)c5ccc(F)cc5)CC4)nc32)cc1
- inhibition [1]: 38% (active)

Compound: CCc1nnc(NC(=O)c2sc3nc4cc(C)ccc4cc3c2N)s1
- inhibition [1]: 31.8% (active)

Compound: Cc1nn(C(=O)c2ccoc2C)c(N)c1-c1ccccc1
- inhibition [2]: 1.59%
- inhibition [3]: -8.2%
- inhibition [4]: 1.71%
- activation [5]: 0.39%
- activation [6]: 2.6%

Compound: O=c1[nH]c(C2CCN(S(=O)(=O)c3ccc(F)cc3)CC2)nc2c1nnn2Cc1ccc2c(c1)OCCO2
- inhibition [1]: 41% (active)

Compound: Cc1nc(S/C(=C/c2ccc(-c3cc(Cl)ccc3C)o2)C(=O)O)n[nH]1
- inhibition [1]: 26.7% (active)

Compound: Cc1cc(C)c2[nH]c(O)c(N=NC(=O)c3cc4c(s3)CCCC4)c2c1
- inhibition [1]: 31.9% (active)

Compound: O=C(NCCc1ccccc1)c1ccc2nc(-c3ccco3)c(-c3ccco3)nc2c1
- inhibition [1]: 15.6%

Compound: C/C(=N/Nc1ccnc2cc(Cl)ccc12)c1ccc(N)cc1
- inhibition [1]: 26%

Compound: Cc1ccc(NC(=O)COc2cccc(/C=C3\SC(=S)N(CCC(=O)O)C3=O)c2)cc1Cl
- inhibition [1]: 26%

Compound: Nc1cc2nsnc2cc1Br
- inhibition [1]: 34.7% (active)

Compound: O=C1c2cccc3c(O)ccc(c23)C(=O)N1c1ccc(Cl)cc1
- inhibition [1]: 28.3% (active)

Compound: O=C1C(CSCc2ccccc2)NC(=S)N1c1ccccc1 (stereo not drawn)
- inhibition [1]: 5.6%

Compound: CN(c1ccccc1)S(=O)(=O)c1ccc(NC(=O)c2ccc(-c3ccccc3)cc2)cc1
- inhibition [1]: 59.7% (active)

Compound: CCC(=Nc1ccc(N)cc1)C1=C(O)C(C(=O)OC)C(C)(C)CC1=O (stereo not drawn)
- inhibition [1]: 2.34%

Compound: CCc1ccc(S(=O)(=O)/N=C2/C=C(Sc3ncn[nH]3)C(=O)c3ccccc32)cc1
- inhibition [1]: 52.9% (active)

Compound: O=[N+]([O-])c1cc(S(=O)(=O)Nc2cccc(C(F)(F)F)c2)ccc1-n1nnc2ccccc21
- inhibition [1]: 18.7%

Compound: COC(=O)c1ccccc1C(=O)c1ccc2c(c1)NC(=O)CO2
- inhibition [1]: 7.04%

Compound: CC(=O)Oc1c(I)cc(I)cc1C(=O)Nc1ccc(Cl)cc1
- inhibition [1]: 66.8% (active)

Compound: Nc1c(Cl)cc(-c2[nH]c3cc(C(=O)NCCO)ccc3c(=O)c2O)cc1Cl
- inhibition [1]: -9.64%

Compound: CC(C)(C)c1ccc(NC(=O)C2=CC=CN3CCS(=O)(=O)N=C23)cc1
- inhibition [1]: 9.34%

Compound: O=c1nc(/C=C/c2cc([N+](=O)[O-])ccc2Cl)cc(C(F)(F)F)[nH]1
- inhibition [1]: 25.3%

Compound: CN1C(=O)NC(c2ccccc2[N+](=O)[O-])C2=C1CCCC2=O (stereo not drawn)
- inhibition [1]: 51.5% (active)

Compound: Cc1cc(C)c2c(N)c(C(=O)NN)sc2n1
- inhibition [1]: 10.5%

Compound: Cc1ccc(S(=O)(=O)/N=C2/C=C(Sc3ncn[nH]3)C(=O)c3ccccc32)cc1
- inhibition [1]: 54.4% (active)

Compound: Cn1c2ccccc2c2cc(/C=N/NC(=O)c3ccc(N)cc3)ccc21
- inhibition [1]: 19.7%

Compound: COc1cc2c(c(OC)c1OC)-c1ccc(NC(=O)c3ccc(F)cc3)c(=O)cc1[C@@H](NC(C)=O)CC2
- inhibition [1]: 0.65%

Compound: COc1ccc(-c2c/c(=N\c3nc(-c4ccccc4)c(C)s3)c3ccccc3o2)cc1O
- inhibition [1]: 20.8%

Compound: CN(C)c1ccc(NC(=O)Nc2cccc(Cl)c2)cc1
- inhibition [1]: 19.8%
